# Autophagy mod – alters autophagy in cells. calls only at 10 µM (by protocol). MEF GFP-LC3 puncta imaging; test concentration mostly 10 µM. 0.98% of 190,000 active;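 active = percentage of spot-positive cells more than 3 SD above its plate mean, without a fluorescence outlier flag or 80% toxicity; inconclusive = no clear call, values can overlap the other calls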;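 note: spot-positive cell cutoff set from DMSO-treated cells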
# Redox H2O2 prof – compounds producing H2O2 with reducing agent – biochemical, NIH compound library profiling, artefact control for MLSCN library redox annotation, primary screen | activation, % at 10 µM | DTT-dependent redox cycling H2O2, phenol red/HRP absorbance; 100% = 100 µM peroxide control, 0% = buffer | 0.03% of 200,000 active | AID 878;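 active = activation of at least 50% relative to the plate's high and low controls in the primary single-dose screen; inactive = activation below 50%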;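 note: compound incubated with DTT at 0.8 mM final as the reducing agent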
# KCC2 mod – KCC2 (human) Cl- transport modulation. Q9H2X9. KCC2 cells, thallium flux FluoZin-2 fluorescence. B-score of Tl+ flux slope (higher = more flux/activation; lower = inhibition) at 10 µM. 2.2% of 190,000 active. AID 1456;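 active = thallium flux slope and its plate-corrected score both differing from the plate sample mean at a set confidence after two filtering rounds, in either direction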;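 note: slope of fluorescence scaled to starting intensity during 10 to 20 s after thallium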
# Dynein cargo inh – blocks dynein driven cargo transport along microtubules; 3617.4 mouse cells, GR-EGFP nuclear translocation imaging; test concentration mostly 20 µM; stimulated with dexamethasone, 1 µM; active compounds read low; z-score, hits read low; 0.47% of 220,000 active;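 active = plate z-score of nuclear minus cytoplasmic receptor signal below a set negative limit, without overly bright fluorescence or cell loss, cut at about -3.5 in these data, passing the limit was not always enough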;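 note: z-score of nuclear minus cytoplasmic ring GR-EGFP intensity difference per well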
#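 medium = tetracycline-free induction medium containing charcoal-stripped FBS | also added = 1.0 µM final dexamethasone stimulus | schedule = 48 h induction, 1 h compound, 30 min dex at 37 °C | technique = fixed, Hoechst-stained cells imaged at 10x for EGFP | measure = GR-EGFP nuclear translocation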
# ROMK mod – modulators of human ROMK potassium channel | 2% of 130,000 active | P48048 | Tet-inducible ROMK, thallium flux fluorescence; actives lie on both sides | B-score at 10 µM;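 active = signal ratio slope over the read window, or its plate-corrected B-score, at least 3 SD from the plate mean, either direction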;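 note: B-score of the F/F0 ratio slope over 7 to 12 s after thallium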
# Target sequence (P48048 whole entry, looked up): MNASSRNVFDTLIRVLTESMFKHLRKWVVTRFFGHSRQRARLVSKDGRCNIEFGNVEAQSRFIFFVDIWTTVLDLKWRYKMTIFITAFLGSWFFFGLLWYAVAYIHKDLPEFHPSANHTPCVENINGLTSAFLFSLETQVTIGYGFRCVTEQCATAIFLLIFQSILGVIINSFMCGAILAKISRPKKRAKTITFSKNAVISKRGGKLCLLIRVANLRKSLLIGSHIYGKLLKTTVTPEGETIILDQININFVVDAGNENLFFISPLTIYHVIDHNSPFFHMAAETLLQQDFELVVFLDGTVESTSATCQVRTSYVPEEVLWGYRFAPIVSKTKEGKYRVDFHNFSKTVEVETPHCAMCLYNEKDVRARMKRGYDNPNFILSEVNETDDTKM
# ROMK retest – confirmation of human ROMK potassium channel modulators. ROMK thallium flux, fluorescence ratio; active compounds read low. 54% of 3,000 active. normalized thallium flux (F/F0 slope) at 10 µM. shares compounds with ROMK mod;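 active = Flux at 10 µM at least 3 SD below or above vehicle control mean in one or both replicates; inconclusive = no clear call, values can overlap the other calls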
# The depositor's hits bear a star; i = inactive; ? = inconclusive; . = not tested or not shown; + = active, no number. Sampled rows, rich in hits. Any-hit rate of the full collection: about 4.1%.
SMILES,Autophagy mod,Redox H2O2 prof,KCC2 mod,Dynein cargo inh,ROMK mod,ROMK retest
O=C1c2cccc3c(N4CCCCC4)ccc(c23)C(=O)N1c1ccccc1O,i,-1,.,-0.46,-5.2*,0.051*
CCCn1c(SCC(=O)N2CCCC(C)C2)nnc1-c1cccnc1 (stereo unspecified),i,-1,.,2.2,0.53,.
CCOC(=O)c1cc2c(N)c(C(=O)c3ccc(Br)cc3)sc2[nH]c1=O,i,0,-1,0.28,0.25,.
CC(C)(C)c1ccc(OCCOc2ccc(C(C)(C)C)cc2NC=O)c(NC=O)c1,.,.,-2.8,0.53,.,.
ClC(Cl)(c1nnnn1-c1ccccc1)c1nnnn1-c1ccccc1,i,0,-1.2,-3,-2.8*,0.06*
Cc1ccc(-n2nnc(-c3cnc4ccccc4c3)n2)cc1,i,0,0.6,0.81,.,.
COc1ccc2c(c1)O[C@H](c1ccc3c(c1)OCO3)[C@@H](OC(=O)Nc1cc(OC)c(OC)c(OC)c1)C2=O,i,1,0.82,0.52,0.83,.
C/C(=N\NC(=O)c1ccc(Cl)cc1)c1ccc(Br)s1,i,-5,.,0.59,-0.8,.
Cc1ccc(C(=O)c2ccc(C)cc2)cc1,i,-1,-1.4,-0.094,-0.12,.
COC(=O)c1sc(-c2ccc(C(C)(C)C)cc2)cc1NC(=O)COCC(=O)O,.,.,-0.7,-0.51,-11*,0.085
O=C(NCCCOc1cccc(CN2CCCCC2)c1)c1ccc(Cl)c(Cl)c1,i,2,0.54,-0.8,-3.5*,0.057*
COc1ccccc1N1CCN(C(=O)NC23CC4CC(CC(C4)C2)C3)CC1,i,0,0.59,-0.21,.,.
Cc1c2c(nc3ccccc13)CCC(C)C2 (stereo unspecified),i,-2,0.28,-0.84,-1.2,.
CCN1CCN(C(=S)NCCc2ccccc2)CC1,i,0,0.42,-0.33,.,.
CCc1cc(/C(Cc2csc(C)n2)=N/O)c(O)cc1O,i,0,-0.77,-0.5,-3.3*,0.067*
COc1ccc(CC(=O)NC(C)(C)CC(C)=O)cc1OC,i,2,0.37,-0.93,.,.
CCOc1ccc(N2C(=O)CC(N3CCN(C4CCc5ccccc5C4)CC3)C2=O)cc1 (stereo unspecified),i,0,.,-0.4,-2.1*,0.064*
COCCNC(=O)/C(C#N)=C/c1cccc(NC(=O)c2ccccc2Cl)c1,i,1,-0.24,-1.6,.,0.047*
c1ccc(Nc2nc(CSc3ncn[nH]3)cs2)cc1,i,-2,1.3,-0.41,-2*,0.079
Cc1ccc(-c2nc3c(c(=O)[nH]c(=O)n3CC(C)C)n2CC(C)C)cc1[N+](=O)[O-],i,0,-0.62,0.95,-3.6*,0.056*
Oc1c(N=NC(=S)Nc2ccccc2F)c2ccccc2n1Cc1ccccc1Cl,i,-1,3.8,1.1,-0.78,.
COc1ccc(CC2(CO)CCN(Cc3cccn3-c3ccccn3)CC2)cc1,i,-1,-0.071,-0.041,-0.43,.
O=C1N=c2ccccc2=C1c1[nH]c(=S)[nH]c1O,i,0,0.26,1.1,.,.
O=C(NNC1CC(=O)N(c2ccc(Br)cc2)C1=O)c1ccccn1 (stereo unspecified),i,0,0.037,0.69,0.56,.
c1ccc(CSc2nnc(-c3cccnc3)o2)cc1,i,-1,-0.057,0.88,.,.
Cc1ccc(-c2nn(-c3ccccc3)cc2C=C2C(=O)CC(C)(C)CC2=O)cc1,i,-9,0.02,-0.44,0.47,.
O=[N+]([O-])c1ccc(S(=O)(=O)N2CCN(Cc3c[nH]c4ccccc34)CC2)cc1,i,1,0.16,0.52,-2.7*,0.056*
S=c1nc(-c2ccccc2Cl)n(Cc2cccnc2)c2c1CCCC2,i,0,-0.24,-0.59,0.31,.
C[C@]12CCC(=O)C=C1CC[C@@H]1[C@@H]2CC[C@@]2(C)[C@H]1CC[C@]2(O)C(=O)CO,i,0,0.079,-1.4,.,.
Clc1ccc2nc(SCc3nnc(-c4ccccc4)o3)[nH]c2c1,i,0,.,1.7,-3.4*,0.055*

# Source: PubChem BioAssay (several laboratories)
